Assay results from ChEMBL document CHEMBL4261608, “Design, synthesis and anti-mycobacterial activity evaluation of benzofuran-isatin hybrids” (Eur J Med Chem, 2018).
In brackets after ≈: the same amount, converted by molar mass.

Assays:
[1] = Tmax in ICR mouse at 25 mg/kg, po administered as single dose; assay type: ADME, organism-based; settings: in vivo
Summary of the method: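 SPF female ICR mice (20-25 g), 3 per group, given a single oral dose of 25 mg/kg as a suspension in 0.5% CMC. Blood drawn from the jugular vein at 0.25, 0.5, 1, 2, 4, 6, 8 and 24 h post-dose. AUC(0-inf), t1/2, Cmax and Tmax derived directly from the concentration-time data.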

[2] = Selectivity index, ratio of CC50 for African green monkey Vero cells to MIC for Mycobacterium tuberculosis H37Rv; assay type: toxicity; settings: read-out: Selectivity Index
Summary of the method: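 SI calculated as CC50/MIC against H37Rv. Viability read by MTT, CC50 by Bliss analysis. MIC comes from the 7-day visual broth test.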

[3] = test system: Mycobacterium tuberculosis; assay: Antimycobacterial activity against Mycobacterium tuberculosis H37Rv incubated for 7 days by rapid direct susceptibility test; assay type: functional; settings: 168 h
Summary of the method: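 Two-fold dilutions of compound mixed with MTB suspension holding 4×10^-3 mg cells (H37Rv, or MDR strain resistant to ethambutol, INH and RIF) in 48-well plates. Incubation at 37 °C in a wet box. Cells in each well observed by continuous visual high-magnification system, re-read 7 days later. MIC taken as lowest concentration inhibiting visible growth.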

[4] = Cytotoxicity against African green monkey Vero cells after 72 hrs by MTT assay; assay type: cell-based; settings: chlorocebus sabaeus

Compound `CCOC(=O)c1c(-c2ccc(OC)cc2)oc2ccc(OCc3cn(CCN4C(=O)/C(=N/NC(N)=S)c5cc(OC)ccc54)nn3)cc12` has a Tmax [1] of 1.24 h.

Work on `CCOC(=O)c1c(-c2ccc(O)cc2)oc2ccc(O)c(CN3CCCCC3)c12` yielded a Tmax [1] of 3.46 h.

Work on `NNC(=O)c1ccncc1` [ISONIAZID] yielded a selectivity ratio [2] of 4096, an MIC [3] of 0.06 µg/mL (≈ 0.438 µM) and a CC50 at 72 h [4] of 256 µM.

In the case of `CO[C@H]1/C=C/O[C@@]2(C)Oc3c(C)c(O)c4c(O)c(c(/C=N/N5CCN(C)CC5)c(O)c4c3C2=O)NC(=O)/C(C)=C\C=C\[C@H](C)[C@H](O)[C@@H](C)[C@@H](O)[C@@H](C)[C@H](OC(C)=O)[C@@H]1C` [RIFAMPIN], the selectivity ratio [2] is reported as 1024 and the CC50 at 72 h [4] is reported as 512 µM.
